Measurements: ChEMBL document CHEMBL1131640, “L-carnitine esters as "soft", broad-spectrum antimicrobial amphiphiles” (J Med Chem, 1998)

How the values were obtained:
Format in all cases: functional
Saccharomyces cerevisiae = assay: Minimal inhibitory concentration against Saccharomyces cerevisiae
How it was run: (§1)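 Microtiter broth dilution MIC assay. Strains: S. aureus, S. faecalis, E. coli, P. vulgaris and C. albicans were wild-type clinical isolates; S. cerevisiae ATCC 7752, A. fumigatus ATCC 28212, A. niger ATCC 16404 and M. mucedo ATCC 7941.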

Staphylococcus aureus = assay: Minimal inhibitory concentration against Staphylococcus aureus; how it was run: as §1
Candida albicans = assay: Minimal inhibitory concentration against Candida albicans; how it was run: as §1
Escherichia coli = assay: Minimal inhibitory concentration against Escherichia coli; how it was run: as §1
Proteus vulgaris = assay: Minimal inhibitory concentration against Proteus vulgaris; how it was run: as §1
Enterococcus faecalis = assay: Minimal inhibitory concentration against Streptococcus faecalis; how it was run: as §1
Aspergillus fumigatus = assay: Minimal inhibitory concentration against Aspergillus fumigatus; how it was run: as §1
Mucor mucedo = assay: Minimal inhibitory concentration against Mucor mucedo; how it was run: as §1
Aspergillus niger = assay: Minimal inhibitory concentration against Aspergillus niger; how it was run: as §1

| MIC (Saccharomyces cerevisiae) | MIC (Staphylococcus aureus) | MIC (Candida albicans) | MIC (Escherichia coli) | MIC (Proteus vulgaris) | MIC (Enterococcus faecalis) | MIC (Aspergillus fumigatus) | MIC (Mucor mucedo) | MIC (Aspergillus niger) | Compound |
| --- | --- | --- | --- | --- | --- | --- | --- | --- | --- |
| 3.12 µg/mL | 6.25 µg/mL | 3.12 µg/mL | 50 µg/mL | 100 µg/mL | 3.12 µg/mL | 12.5 µg/mL | 25 µg/mL | 12.5 µg/mL | CCCCCCCCCCCC(=O)O[C@H](CC(=O)OCCOc1ccccc1)C[N+](C)(C)C.[Cl-] |
| > 100 µg/mL | 3.12 µg/mL | 3.12 µg/mL | 50 µg/mL | 100 µg/mL | 3.12 µg/mL | 6.25 µg/mL | 25 µg/mL | 6.25 µg/mL | CCCCCCCOC(=O)C[C@H](C[N+](C)(C)C)OC(=O)CCCCCCCCCBr.[Cl-] |
| – | 6.25 µg/mL | – | 25 µg/mL | 50 µg/mL | 3.12 µg/mL | – | – | – | CCCCCCCCCCCOC(=O)C[C@H](C[N+](C)(C)C)OC(=O)CC(C)C.[Cl-] |
| 3.12 µg/mL | 3.12 µg/mL | 3.12 µg/mL | 25 µg/mL | 100 µg/mL | 1.56 µg/mL | 3.12 µg/mL | 6.25 µg/mL | 3.12 µg/mL | CCCCCCCCCCCOC(=O)C[C@H](C[N+](C)(C)C)OC(=O)CCCCCC.[Cl-] |
| 3.12 µg/mL | 6.25 µg/mL | 3.12 µg/mL | 50 µg/mL | 100 µg/mL | 3.12 µg/mL | 12.5 µg/mL | 25 µg/mL | 12.5 µg/mL | CCCCCCCCCCCOC(=O)C[C@H](C[N+](C)(C)C)OC(=O)CCCBr.[Cl-] |
| > 100 µg/mL | 3.12 µg/mL | – | 25 µg/mL | > 100 µg/mL | 3.12 µg/mL | – | – | – | CCCCCCCCCCCOC(=O)C[C@H](C[N+](C)(C)C)OC(=O)CCCCCCC.[Cl-] |
| 12.5 µg/mL | 12.5 µg/mL | 12.5 µg/mL | > 100 µg/mL | > 100 µg/mL | 6.25 µg/mL | 100 µg/mL | 50 µg/mL | 25 µg/mL | CCCCCCCCCCCCCOC(=O)C[C@H](C[N+](C)(C)C)OC(=O)CCCCCCCC.[Cl-] |
| 12.5 µg/mL | 6.25 µg/mL | 3.12 µg/mL | 25 µg/mL | 50 µg/mL | 3.12 µg/mL | 25 µg/mL | 50 µg/mL | 25 µg/mL | CCCCCCCCCCC(=O)O[C@H](CC(=O)OCCOc1ccccc1)C[N+](C)(C)C.[Cl-] |
| > 100 µg/mL | > 100 µg/mL | > 100 µg/mL | > 100 µg/mL | > 100 µg/mL | > 100 µg/mL | > 100 µg/mL | > 100 µg/mL | > 100 µg/mL | CCCCCCCOC(=O)C[C@H](C[N+](C)(C)C)OC(=O)CCOc1ccccc1.[Cl-] |
| – | 6.25 µg/mL | – | > 100 µg/mL | > 100 µg/mL | 3.12 µg/mL | – | – | – | CCCCCCCCCCCCCOC(=O)C[C@H](C[N+](C)(C)C)OC(=O)CCCCCC.[Cl-] |
| – | 6.25 µg/mL | – | > 100 µg/mL | > 100 µg/mL | 6.25 µg/mL | – | – | – | CCCCCCCCCCCCCOC(=O)C[C@H](C[N+](C)(C)C)OC(=O)CCCCCCC.[Cl-] |
| 3.12 µg/mL | 3.12 µg/mL | 3.12 µg/mL | 25 µg/mL | 50 µg/mL | 3.12 µg/mL | 12.5 µg/mL | 25 µg/mL | 6.25 µg/mL | CCCCCCCCOC(=O)C[C@H](C[N+](C)(C)C)OC(=O)CCCCCCCC.[Cl-] |
| – | 3.12 µg/mL | – | 25 µg/mL | > 100 µg/mL | 1.56 µg/mL | – | – | – | CCCCCCCCCCCOC(=O)C[C@H](C[N+](C)(C)C)OC(=O)CCC(C)C.[Cl-] |
| > 100 µg/mL | > 100 µg/mL | – | > 100 µg/mL | > 100 µg/mL | 3.12 µg/mL | – | – | – | CCCCCCCCCCCOC(=O)C[C@H](C[N+](C)(C)C)OC(=O)CCCCCCCCCC.[Cl-] |
| – | 6.25 µg/mL | – | 25 µg/mL | 100 µg/mL | 3.12 µg/mL | – | – | – | CCCCCCCCCCCCOC(=O)C[C@H](C[N+](C)(C)C)OC(=O)C(C)C.[Cl-] |
| 3.12 µg/mL | 3.12 µg/mL | 3.12 µg/mL | > 100 µg/mL | > 100 µg/mL | 1.56 µg/mL | 3.12 µg/mL | 12.5 µg/mL | 6.25 µg/mL | CCCCCCCCCCCCOC(=O)C[C@H](C[N+](C)(C)C)OC(=O)CCCCCC.[Cl-] |
| 3.12 µg/mL | 12.5 µg/mL | 3.12 µg/mL | 50 µg/mL | > 100 µg/mL | 6.25 µg/mL | 50 µg/mL | 100 µg/mL | 25 µg/mL | CCCCCCCCCCOC(=O)C[C@H](C[N+](C)(C)C)OC(=O)CC(C)C.[Cl-] |
| – | 3.12 µg/mL | – | 100 µg/mL | 100 µg/mL | 1.56 µg/mL | – | – | – | CCCCCCCCCCCCCOC(=O)C[C@H](C[N+](C)(C)C)OC(=O)CC(C)C.[Cl-] |
| 3.12 µg/mL | 3.12 µg/mL | 3.12 µg/mL | 25 µg/mL | 50 µg/mL | 3.12 µg/mL | 25 µg/mL | 50 µg/mL | 25 µg/mL | CCCCCCCCCCOC(=O)C[C@H](C[N+](C)(C)C)OC(=O)CCCCCC.[Cl-] |
| 1.56 µg/mL | 3.12 µg/mL | – | 100 µg/mL | > 100 µg/mL | 3.12 µg/mL | – | – | – | CCCCCCCCCCCCOC(=O)C[C@H](C[N+](C)(C)C)OC(=O)CC(C)C.[Cl-] |

More lines, now with the values behind:

| Compound | MIC (Saccharomyces cerevisiae) | MIC (Staphylococcus aureus) | MIC (Candida albicans) | MIC (Escherichia coli) | MIC (Proteus vulgaris) | MIC (Enterococcus faecalis) | MIC (Aspergillus fumigatus) | MIC (Mucor mucedo) | MIC (Aspergillus niger) |
| --- | --- | --- | --- | --- | --- | --- | --- | --- | --- |
| CCCCCCCCCCCCCCCCCC(=O)O[C@H](CC(=O)O)C[N+](C)(C)C.[Cl-] | > 100 µg/mL | > 100 µg/mL | > 100 µg/mL | > 100 µg/mL | > 100 µg/mL | 25 µg/mL | > 100 µg/mL | > 100 µg/mL | > 100 µg/mL |
| CC(C)CC(=O)O[C@H](CC(=O)OCCCCCCCCCCCBr)C[N+](C)(C)C.[Cl-] | > 100 µg/mL | 12.5 µg/mL | 6.25 µg/mL | 100 µg/mL | 100 µg/mL | 6.25 µg/mL | 25 µg/mL | 50 µg/mL | 50 µg/mL |
| CCCCCCCCCCCOC(=O)C[C@@H](O)C[N+](C)(C)C.[Cl-] | > 100 µg/mL | 12.5 µg/mL | > 100 µg/mL | > 100 µg/mL | > 100 µg/mL | 25 µg/mL | > 100 µg/mL | > 100 µg/mL | > 100 µg/mL |
| CCCCCCCCCCCCCOC(=O)C[C@H](C[N+](C)(C)C)OC(=O)CCCCCCCCCC.[Cl-] | 25 µg/mL | 50 µg/mL | 25 µg/mL | > 100 µg/mL | > 100 µg/mL | 25 µg/mL | > 100 µg/mL | 50 µg/mL | 100 µg/mL |
| CCCCCCCCCCCCCCCCOC(=O)C[C@H](C[N+](C)(C)C)OC(=O)CC(C)C.[Cl-] | 3.12 µg/mL | 6.25 µg/mL | – | > 100 µg/mL | > 100 µg/mL | 3.12 µg/mL | – | – | – |
| CCCCCCCCOC(=O)C[C@H](C[N+](C)(C)C)OC(=O)CC(C)C.[Cl-] | > 100 µg/mL | 50 µg/mL | > 100 µg/mL | > 100 µg/mL | > 100 µg/mL | 50 µg/mL | > 100 µg/mL | > 100 µg/mL | > 100 µg/mL |
| C=CCCCCCCCCCOC(=O)C[C@H](C[N+](C)(C)C)OC(=O)CC(C)C.[Cl-] | 6.25 µg/mL | 12.5 µg/mL | 6.25 µg/mL | 25 µg/mL | 50 µg/mL | 3.12 µg/mL | 12.5 µg/mL | 12.5 µg/mL | 6.25 µg/mL |
| CCCCCCCCCCCCCCCCOC(=O)C[C@@H](O)C[N+](C)(C)C.[Cl-] | > 100 µg/mL | 6.25 µg/mL | 6.25 µg/mL | > 100 µg/mL | > 100 µg/mL | 3.12 µg/mL | 6.25 µg/mL | 6.25 µg/mL | 3.12 µg/mL |
| CCCCCCCCCCC(=O)O[C@H](CC(=O)OCCCCCCC(F)(F)C(F)(F)C(F)(F)C(F)(F)F)C[N+](C)(C)C.[Cl-] | 12.5 µg/mL | 12.5 µg/mL | 12.5 µg/mL | > 100 µg/mL | > 100 µg/mL | – | 25 µg/mL | 50 µg/mL | 12.5 µg/mL |
| CCCCCCCCCCC(=O)O[C@H](CC(=O)OCCC(F)(F)C(F)(F)C(F)(F)C(F)(F)C(F)(F)C(F)(F)C(F)(F)C(F)(F)F)C[N+](C)(C)C.[Cl-] | > 100 µg/mL | > 100 µg/mL | > 100 µg/mL | > 100 µg/mL | > 100 µg/mL | > 100 µg/mL | > 100 µg/mL | > 100 µg/mL | > 100 µg/mL |
| CCCCCCCCCCCCCOC(=O)C[C@H](C[N+](C)(C)C)OC(=O)C(C)CCCC.[Cl-] (some centres undefined) | – | 6.25 µg/mL | – | > 100 µg/mL | > 100 µg/mL | 6.25 µg/mL | – | – | – |
| CC(C)CC(=O)O[C@H](CC(=O)OCCCCCCC(F)(F)C(F)(F)C(F)(F)C(F)(F)F)C[N+](C)(C)C.[Cl-] | 25 µg/mL | 12.5 µg/mL | 12.5 µg/mL | > 100 µg/mL | 100 µg/mL | 6.25 µg/mL | 100 µg/mL | 50 µg/mL | 50 µg/mL |
| CCCCCCCCCCCC(=O)O[C@H](CC(=O)OCCC(F)(F)C(F)(F)C(F)(F)C(F)(F)C(F)(F)C(F)(F)F)C[N+](C)(C)C.[Cl-] | > 100 µg/mL | > 100 µg/mL | > 100 µg/mL | > 100 µg/mL | > 100 µg/mL | > 100 µg/mL | > 100 µg/mL | > 100 µg/mL | > 100 µg/mL |
| CCCCCC(CCCCC)OC(=O)C[C@H](C[N+](C)(C)C)OC(=O)CC(C)C.[Cl-] | 12.5 µg/mL | 12.5 µg/mL | 25 µg/mL | 100 µg/mL | > 100 µg/mL | 3.12 µg/mL | > 100 µg/mL | 100 µg/mL | 50 µg/mL |
